An excerpt weighted towards active compounds, which were near 2.9% of everything screened.
OX1R antag-1: human HCRTR1 antagonism. O43613. CHO/OX1R cells, Fluo-8 calcium fluorescence, orexin A. inhibition, % at 5 µM. 0.43% of 330,000 active. AID 434989;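 active = inhibition above its plate's threshold, mean inhibition of all tested compounds on the plate plus 3 SD, cut at about 37% in these data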
Target sequence (O43613 whole entry, looked up): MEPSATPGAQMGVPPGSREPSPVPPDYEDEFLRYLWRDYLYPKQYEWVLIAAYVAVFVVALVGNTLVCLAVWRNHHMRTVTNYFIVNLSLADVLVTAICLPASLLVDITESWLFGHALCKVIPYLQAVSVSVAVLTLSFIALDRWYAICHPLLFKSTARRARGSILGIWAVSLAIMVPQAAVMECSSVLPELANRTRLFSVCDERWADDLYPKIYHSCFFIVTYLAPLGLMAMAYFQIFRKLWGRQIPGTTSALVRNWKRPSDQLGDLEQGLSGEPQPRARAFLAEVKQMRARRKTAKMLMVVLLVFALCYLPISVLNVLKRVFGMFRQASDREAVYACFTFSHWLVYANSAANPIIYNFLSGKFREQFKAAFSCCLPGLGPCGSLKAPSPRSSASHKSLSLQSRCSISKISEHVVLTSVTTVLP
CHO-K1 Ca antag: counter-screen for M1 antagonists: effect in parental CHO-K1 cells. ATP-induced calcium, Fluo-8 fluorescence. inhibition, % at 3 µM. 0.6% of 360,000 active;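 active = inhibition above a per-plate cutoff, the plate's mean sample inhibition plus 3 SD, cut at about 24% in these data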
CHO parental Ca: counter-screen for OX1R antagonists: effect in parental CHO cells; parental CHO-K1, ATP-induced calcium, Fluo-8 fluorescence; inhibition, % at 5.6 µM; 0.63% of 330,000 active;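 active = inhibition above that plate's mean sample inhibition plus 3 SD, cut at about 26% in these data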
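test system = CHO parental line | reagent = ATP stimulus | measured by = intracellular calcium via Fluo-8 no-wash fluorescent dye | control set = ATP and no-ATP DMSO wells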
OX1R antag-2: OX1R (human) antagonism; 1.8% of 330,000 active; OX1R-expressing cells, FRET antagonist read-out; inhibition, % at 6.6 µM; in the data active = inhibition mostly above about 38%, no sharp cut-off; inactive = mostly below about 40%
CHO-K1 Ca PAM: M1 PAM counterscreen hit in parental CHO-K1 cells. activation, % at 3 µM. AID 602247. ATP EC20, Fluo-8 calcium fluorescence; 0% at ATP EC20, 100% at ATP max. 0.02% of 360,000 active;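 active = activation above the run cutoff, the mean activation of all test compounds plus 3 SD, cut at about 40% in these data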;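 note: peak over basal fluorescence ratio in a 140 s read after ATP addition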
M1 ag parental: M1 agonist counterscreen hit in parental CHO-K1 cells. AID 602248. Fluo-8 calcium fluorescence; scaled to maximal ATP response, vehicle zero. 0.48% of 360,000 active. activation, % at 3 µM; in the data active = activation above about 15%;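 note: untransfected CHO-K1 host cells lacking M1 receptor as counterscreen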
Numbers stand for hits; i = inactive; nt = no result given.

SMILES | OX1R antag-1 | CHO-K1 Ca antag | CHO parental Ca | OX1R antag-2 | CHO-K1 Ca PAM | M1 ag parental
COc1cc(CCC(=O)OCC(=O)Nc2sccc2C(N)=O)cc(OC)c1OC | nt | 39 | nt | nt | i | i
COc1ccc(CN(CC2CCC(C(=O)O)CC2)C(=S)Nc2cc(Cl)ccc2OC)cc1 (stereo unspecified) | i | i | i | i | i | i
C[C@@H]1CN([C@H](C)CO)S(=O)(=O)c2ccc(C#Cc3cccc(F)c3)cc2O[C@@H]1CN(C)C(=O)CN1CCOCC1 | nt | i | nt | nt | i | i
Cc1nn(Cc2ccc(C(=O)N3CCN(C(=O)c4ccco4)CC3)o2)c(C)c1[N+](=O)[O-] | i | i | i | 66 | i | i
C[C@@H]1CC[C@]2(C(=O)O[C@@H]3O[C@H](CO)[C@@H](O)[C@H](O)[C@H]3O)CC[C@]3(C)C(=CCC4[C@@]5(C)CC[C@H](O[C@@H]6OC[C@H](O)[C@H](O[C@@H]7O[C@H](CO)[C@@H](O)[C@H](O)[C@H]7O)[C@H]6O)C(C)(C)C5CC[C@]43C)C2[C@]1(C)O (stereo partly specified) | i | i | i | i | i | i
COc1cccc(CNc2ccc(C)c(Cl)c2)c1 | i | i | i | i | i | 16.6
N#C/C(=C\c1ccc(-c2nc3ccccc3s2)o1)C(N)=O | i | i | i | 51.7 | i | i
CS(=O)(=O)c1[nH]nc(-c2ccccc2Cl)c1C#N | i | i | i | i | i | i
COc1ccc2oc3ccccc3c(=O)c2c1 | i | i | i | i | i | i
CCOC(=O)c1c(C)[nH]c(C(=O)COC(=O)c2ccc(O)cc2)c1C | i | i | 27.4 | i | i | i
CCn1nnc2cc(C(=O)OCC(=O)N(C)Cc3cccc(F)c3)ccc21 | i | i | i | i | i | i
C=CCNC(=O)C12CCC(C)(C(=O)[C@H]1Br)C2(C)C (stereo partly specified) | i | i | i | i | i | i
COc1ccc2nc3n(c(=O)c2c1)-c1ncccc1C(=O)NC3CC(C)C (stereo unspecified) | nt | i | nt | nt | i | i
O=C1c2cccc3cc([N+](=O)[O-])cc(c23)C(=O)N1CC1CCCO1 (stereo unspecified) | i | i | i | 59.8 | i | i
CNC(=O)COC(=O)c1ccccc1NC(=O)c1ccco1 | i | i | i | i | i | i
Cc1c(C(=O)Nc2ccc(F)cc2)nnn1-c1cccc(C(F)(F)F)c1 | i | i | 49 | i | i | i
O=C(O)c1ccc(N2C(=O)c3cccc4c(C(=O)O)ccc(c34)C2=O)cc1 | i | i | i | i | i | i
CCCOc1ccc(OC(=O)c2ccc(Br)o2)cc1 | 66.9 | i | 55.6 | i | i | i
CCc1ccc(OCC(=O)N2CC(C(N)=O)Oc3ccccc32)cc1 (stereo unspecified) | i | i | i | i | i | i
O=Cc1c(Sc2ccccc2)nc2ccccn2c1=O | i | i | i | i | i | i
O=c1c2cc([N+](=O)[O-])ccc2nc2n1CCCC2 | i | i | i | 69 | i | i
Cc1ccc(C)c(-c2csc(NC(=O)c3c(C)noc3C)n2)c1 | i | i | i | i | i | i
CCN(CC)c1ccc(NC(=O)CSc2nc3ccccc3c(=O)n2-c2cc(S(=O)(=O)N(C)C)ccc2C)cc1 | i | 24 | i | i | i | i
O=C(NN=Cc1ccc(F)cc1)c1ccccc1NS(=O)(=O)c1cccs1 | i | i | i | 24.8 | i | i
COc1cccc(/C=C/C(=O)OCC(=O)Nc2cc(S(=O)(=O)N3CCOCC3)ccc2C)c1 | i | i | i | i | i | i
SMILES | OX1R antag-1 | CHO-K1 Ca antag | CHO parental Ca | OX1R antag-2 | CHO-K1 Ca PAM | M1 ag parental
CC(=O)Oc1ccc2c(c1)Oc1cc(OC(C)=O)ccc1C21OC(=O)c2ccccc21 | 106 | 101 | 101 | 60 | i | 824
COC(=O)c1cc(NC(=O)Nc2ccccc2)ccc1Cl | i | i | 49.0 | i | i | 15.9
CC(=O)N1CC(C)Sc2ccc(S(=O)(=O)NCc3ccc(F)cc3)cc21 (stereo unspecified) | i | i | i | i | i | i
COc1ccc(C(=O)/C=C/Nc2ccc(S(=O)(=O)Nc3cccc(C(C)=O)c3)cc2)cc1 | 47 | i | 36 | 71 | i | i
COc1cc(NC(=O)CC(C)S(=O)(=O)c2cc3c(cc2C)NC(=O)CO3)cc(OC)c1OC (stereo unspecified) | i | i | i | i | i | i
COc1cccc(CN(C)C(=O)c2cc(COc3ccc4ncccc4c3)on2)c1 | i | 44 | 66 | i | i | 19
COc1cccc(NC(=O)CN(C)C(=O)CN2C(=O)NC(C)(c3ccc(C)cc3)C2=O)c1 (stereo unspecified) | i | i | i | i | i | i
CCN1C(=O)c2c(C)nc3ccccc3c2C1=O | i | i | i | 39 | i | i
Clc1cccc(CON/C=N/c2ncnc3sccc23)c1 | i | i | i | 82.2 | i | i
CCCCN1/C(=C/c2ccc3ccccc3[n+]2CC)Sc2ccccc21 | nt | i | nt | nt | i | 19
O=C(N/C(=C/c1cccc([N+](=O)[O-])c1)C(=O)N1CCOCC1)c1ccccc1Br | i | i | i | 58.2 | i | i
Cc1cccc(-n2c(SCC(=O)N3CC(=O)Nc4ccccc43)nc3ccccc3c2=O)c1 | i | i | i | i | i | i
COc1cc(C(=O)NCC(=O)N/N=C(/C)c2ccc3c(c2)CCCC3)cc(OC)c1OC | i | 26.5 | i | i | i | i
CCCc1nnc(NC(=O)CSc2nnc(-c3ccco3)n2C)s1 | i | i | i | i | i | i
NC(=O)c1c(-c2ccc(Cl)cc2Cl)csc1NC(=O)Cc1ccccc1 | i | i | 55.7 | 57.9 | i | i
CC(C)(C)NC(=O)C(c1ccncc1)N(Cc1ccc(F)cc1)C(=O)c1ccc(-c2ccccc2)[nH]1 (stereo unspecified) | i | i | i | i | i | i
CCN(CC)S(=O)(=O)c1cccc(NC(=O)CNc2cccc(S(=O)(=O)N3CCCC3)c2)c1 | i | 32 | 57 | i | i | i
COc1cc(CCN(C(=O)c2cc3ccccc3[nH]2)C(C)c2nc3ccccc3[nH]2)cc(OC)c1 (stereo unspecified) | nt | i | nt | nt | i | i
Cc1ccc(CN2C(=O)N/C(=C\c3ccc(N4CCOCC4)cc3)C2=O)cc1 | i | i | i | i | i | i
COc1ccc(-c2cc3c(=O)n(CC(=O)NCCCN4CCC(Cc5ccccc5)CC4)ncn3n2)cc1 | i | i | 40 | i | i | i
CC(=O)c1cccc(S(=O)(=O)NCCCN2CCOCC2)c1 | i | i | i | i | i | i
CC(NC(=O)c1cc([N+](=O)[O-])cc([N+](=O)[O-])c1)c1ccc(-n2ccnc2)cc1 (stereo unspecified) | i | i | i | 63.8 | i | i
CC(C)(C)c1ccc(COC(=O)Nc2ccc(F)cc2)cc1 | i | i | i | i | i | i
COc1ccccc1NC(=O)c1c(Nc2ccccc2C)sc(C(=O)Nc2cccc(Cl)c2)c1N | i | i | i | i | i | i
Cc1ccc2c(CN(C)Cc3cccc(Cl)c3)cc(=O)oc2c1C | i | i | i | i | i | i
SMILES | OX1R antag-1 | CHO-K1 Ca antag | CHO parental Ca | OX1R antag-2 | CHO-K1 Ca PAM | M1 ag parental
CC(=O)N1CCc2cc(S(=O)(=O)CCC(=O)NCc3ccc(F)cc3)ccc21 | i | i | i | i | i | i
COc1ccc(-c2nc3ccccn3c2Cl)cc1 | i | i | i | 43 | i | i
CC(Sc1nnc(N)s1)C(=O)c1c(N)n(C)c(=O)n(C)c1=O (stereo unspecified) | nt | i | nt | nt | i | 18.2
CN(Cc1nccs1)C(=O)c1cc(COc2cccc3cnccc23)on1 | i | i | i | i | i | 16.2
CC(=O)c1ccc(NC2=C(N3CCOCC3)C(=O)c3ccccc3C2=O)cc1 | i | i | i | i | i | i
O=C(NCCCn1ccnc1)c1ccc(NS(=O)(=O)c2cccc([N+](=O)[O-])c2)cc1 | i | i | i | i | i | i
Cn1c(NCc2ccccc2O)nc2ccccc21 | i | i | i | i | i | i

From PubChem BioAssay
